Source: ChEMBL document CHEMBL1124009 (J Med Chem, 1988)

Key:
[1] = target: Delta-type opioid receptor (Rattus norvegicus, UniProt P33533); assay: Binding affinity in competition with [3H]- DPDPE in Opioid receptor delta 1 binding to rat brain membrane
Method in brief: (§1)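 Brains (minus cerebellum) of male Sprague–Dawley rats (200–250 g) were homogenized, preincubated 30 min at 25 °C and centrifuged twice at 43000g. Homogenate at 0.5% final was incubated with 0.5 nM [3H]CTOP (μ) or 1.0 nM [3H]DPDPE (δ) in 50 mM Tris-HCl pH 7.4 with 5 mM MgCl2, BSA 1 mg/mL and 100 μM PMSF, 120 min at 25 °C, in duplicate. Nonspecific binding was taken with 1 μM naloxone; bound label was filtered and scintillation counted; curves were fit by nonlinear least squares.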

Mu-type opioid receptor = Mu-type opioid receptor (Rattus norvegicus, UniProt P33535); assay: Binding affinity in competition with [3H]- CTOP in Opioid receptor mu 1 binding to rat brain membrane; method in brief: as §1
Mu-type opioid receptor, sequence (P33535 whole entry): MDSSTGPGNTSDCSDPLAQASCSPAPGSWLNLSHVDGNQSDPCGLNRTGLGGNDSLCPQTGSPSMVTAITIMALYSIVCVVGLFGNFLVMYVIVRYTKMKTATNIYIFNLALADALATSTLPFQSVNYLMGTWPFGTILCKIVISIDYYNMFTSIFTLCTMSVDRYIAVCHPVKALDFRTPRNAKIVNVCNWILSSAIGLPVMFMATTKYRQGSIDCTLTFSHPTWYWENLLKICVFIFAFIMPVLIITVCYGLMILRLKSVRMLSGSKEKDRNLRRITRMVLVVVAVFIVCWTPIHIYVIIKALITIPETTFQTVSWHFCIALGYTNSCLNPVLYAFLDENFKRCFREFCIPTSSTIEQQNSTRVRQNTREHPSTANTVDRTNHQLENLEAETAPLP

[2] = target: Opioid receptors; mu & delta (Rattus norvegicus) (UniProt P33533+P33535); assay: Ratio of selective binding affinity of mu receptor to that of delta opioid receptor; type: protein assay
Opioid receptors; mu & delta (Rattus norvegicus), sequence (P33533 whole entry, looked up): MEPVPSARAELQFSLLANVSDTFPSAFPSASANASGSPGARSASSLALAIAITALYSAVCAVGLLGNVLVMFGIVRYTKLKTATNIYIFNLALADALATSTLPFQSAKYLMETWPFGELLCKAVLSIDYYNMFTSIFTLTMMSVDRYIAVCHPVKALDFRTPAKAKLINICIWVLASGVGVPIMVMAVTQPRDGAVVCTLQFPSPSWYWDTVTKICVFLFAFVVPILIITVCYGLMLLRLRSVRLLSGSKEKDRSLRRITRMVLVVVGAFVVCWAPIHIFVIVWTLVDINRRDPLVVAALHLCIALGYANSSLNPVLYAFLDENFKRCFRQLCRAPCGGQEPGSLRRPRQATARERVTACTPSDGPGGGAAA
Opioid receptors; mu & delta (Rattus norvegicus), sequence (P33535 whole entry, looked up): as the sequence (P33535 whole entry) above

[3] = Ratio of selective binding affinity of mu receptor to that of somatostatin receptor
Somatostatin receptor = assay: Binding affinity in competition with [125I]- CGP-23996 in somatostatin receptor binding to rat brain membrane
Method in brief: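 Rat whole-brain membranes (adult male Sprague–Dawley) at 1.0% final tissue were incubated with 0.2 nM [125I]CGP 23,996 and analogues at 100–0.3 μM. Buffer was 50 mM Tris pH 7.4 with 2.0 mg/mL BSA, 20 μg/mL bacitracin and 5 mM MgCl2. Incubation ran 1 h at 37 °C and ended by rapid filtration through BSA-soaked GF/B filters.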

Delta-type opioid receptor, sequence (P33533 whole entry): as the sequence (P33533 whole entry, looked up) above

For `C[C@@H](O)[C@H](NC(=O)[C@H]1NC(=O)[C@H](CC(N)=O)NC(=O)[C@H](Cc2ccc(O)cc2)NC(=O)[C@@H](NC(=O)[C@H](N)Cc2ccccc2)CSSC1(C)C)C(N)=O`, the IC50 [1] was > 10 µM.
For `C[C@@H](O)[C@@H]1NC(=O)[C@H](CCCCN)NC(=O)C(Cc2c[nH]c3ccccc23)NC(=O)[C@H](Cc2ccc(O)cc2)NC(=O)[C@@H](NC(=O)[C@H](N)Cc2ccccc2)CSSC(C)(C)[C@@H](C(=O)N[C@@H](CC(=O)O)C(N)=O)NC1=O` (stereo in doubt) [listing 1 of 3 here], the IC50 [1] was > 10 µM and the IC50 (Mu-type opioid receptor) was 3.47 µM.
For `C[C@@H](O)[C@@H]1NC(=O)[C@H](CCCCN)NC(=O)C(Cc2c[nH]c3ccccc23)NC(=O)[C@H](Cc2ccc(O)cc2)NC(=O)[C@@H](NC(=O)[C@H](N)Cc2ccccc2)CSSC(C)(C)[C@@H](C(=O)N[C@@H](CO)C(N)=O)NC1=O` (stereo in doubt) [listing 1 of 2 here], the Ratio [2] was > 490 and the Ratio [3] was 94.
For `C[C@@H](O)[C@@H]1NC(=O)[C@H](CCCN)NC(=O)C(Cc2c[nH]c3ccccc23)NC(=O)[C@H](Cc2ccc(O)cc2)NC(=O)[C@@H](NC(=O)[C@H](N)Cc2ccccc2)CSSC(C)(C)[C@@H](C(N)=O)NC1=O` (stereo in doubt) [listing 1 of 2 here], the IC50 [1] was > 10 µM and the IC50 (Mu-type opioid receptor) was 0.187 µM.
Molecule `C[C@@H](O)[C@@H]1NC(=O)[C@H](CCCCN)NC(=O)C(Cc2c[nH]c3ccccc23)NC(=O)[C@H](Cc2ccc(O)cc2)NC(=O)[C@@H](NC(=O)[C@H](N)Cc2ccccc2)CSSC(C)(C)[C@@H](C(N)=O)NC1=O` (stereo in doubt) [listing 1 of 2 here] has an IC50 (Somatostatin receptor) of 1.942 µM.
With `C[C@@H](O)[C@@H]1NC(=O)[C@H](CCCCN)NC(=O)C(Cc2c[nH]c3ccccc23)NC(=O)[C@H](Cc2ccc(O)cc2)NC(=O)[C@@H](NC(=O)[C@H](N)Cc2ccccc2)CSSC(C)(C)[C@@H](C(=O)N[C@@H](CC(N)=O)C(N)=O)NC1=O` (stereo in doubt) [listing 1 of 2 here] the IC50 [1] was > 10 µM and the IC50 (Mu-type opioid receptor) was 0.13 µM.
For `CN[C@H](Cc1ccccc1)C(=O)N[C@H]1CSSC(C)(C)[C@@H](C(=O)N[C@H](C(N)=O)[C@@H](C)O)NC(=O)[C@H]([C@@H](C)O)NC(=O)[C@H](CCCN)NC(=O)C(Cc2c[nH]c3ccccc23)NC(=O)[C@H](Cc2ccc(O)cc2)NC1=O` (stereo in doubt) [listing 1 of 2 here], the IC50 [1] was > 10 µM and the IC50 (Mu-type opioid receptor) was 0.284 µM.
In the case of `C[C@@H](O)[C@H](NC(=O)[C@H]1NC(=O)[C@H](CCCCN)NC(=O)C(Cc2c[nH]c3ccccc23)NC(=O)[C@@H](Cc2ccc(O)cc2)NC(=O)[C@@H](NC(=O)[C@H]2Cc3ccccc3CN2)CSSC1(C)C)C(N)=O` (stereo in doubt) [listing 1 of 2 here], the IC50 [1] is reported as > 10 µM and the IC50 (Mu-type opioid receptor) is reported as 9.41 µM.
In the case of `C[C@@H](O)[C@@H]1NC(=O)[C@H](CCCCN)NC(=O)C(Cc2c[nH]c3ccccc23)NC(=O)[C@H](Cc2ccc(O)cc2)NC(=O)[C@@H](NC(=O)[C@H](N)Cc2ccccc2)CSSC(C)(C)[C@@H](C(=O)N[C@@H](CC(=O)O)C(N)=O)NC1=O` (stereo in doubt) [listing 2 of 3 here], the Ratio [2] is reported as > 2.9 and the Ratio [3] is reported as 2.4.
With `C[C@@H](O)[C@@H]1NC(=O)[C@H](CCCN)NC(=O)C(Cc2c[nH]c3ccccc23)NC(=O)[C@H](Cc2ccc(O)cc2)NC(=O)[C@@H](NC(=O)[C@H](N)Cc2ccccc2)CSSC(C)(C)[C@@H](C(N)=O)NC1=O` (stereo in doubt) [listing 2 of 2 here] the IC50 (Somatostatin receptor) was 47.273 µM.
For `C[C@@H](O)[C@H](NC(=O)[C@H]1NC(=O)[C@H]([C@@H](C)O)NC(=O)[C@H](CCCN)NC(=O)C(Cc2c[nH]c3ccccc23)NC(=O)[C@@H](Cc2ccc(O)cc2)NC(=O)[C@@H](NC(=O)[C@H]2Cc3ccccc3CN2C(=O)CN)CSSC1(C)C)C(N)=O` (stereo in doubt) [listing 1 of 2 here], the IC50 (Somatostatin receptor) was 19.408 µM.
`C[C@@H](O)[C@H](NC(=O)[C@H]1NC(=O)[C@H](CCCCN)NC(=O)C(Cc2c[nH]c3ccccc23)NC(=O)[C@@H](Cc2ccc(O)cc2)NC(=O)[C@@H](NC(=O)[C@H]2Cc3ccccc3CN2)CSSC1(C)C)C(N)=O` (stereo in doubt) [listing 2 of 2 here] gave an IC50 (Somatostatin receptor) of 13.61 µM.
With `C[C@@H](O)[C@H](NC(=O)[C@H]1NC(=O)[C@H]([C@@H](C)O)NC(=O)[C@H](CCCCN)NC(=O)C(Cc2c[nH]c3ccccc23)NC(=O)[C@@H](Cc2ccc(O)cc2)NC(=O)[C@@H](NC(=O)[C@H]2Cc3ccccc3CN2)CSSC1(C)C)C(N)=O` (stereo in doubt) [listing 1 of 2 here] the Ratio [2] was 7770 and the Ratio [3] was 791.
`C[C@@H](O)[C@H](NC(=O)[C@H]1NC(=O)[C@H]([C@@H](C)O)NC(=O)[C@H](CCCCN)NC(=O)C(Cc2c[nH]c3ccccc23)NC(=O)[C@H](Cc2ccc(O)cc2)NC(=O)[C@@H](NC(=O)C(N)Cc2c[nH]c3ccccc23)CSSC1(C)C)C(N)=O` (stereo in doubt) [listing 1 of 2 here] showed an IC50 (Somatostatin receptor) of 1.599 µM.
For `C[C@@H](O)[C@@H]1NC(=O)[C@H](CCCCN)NC(=O)C(Cc2c[nH]c3ccccc23)NC(=O)[C@H](Cc2ccc(O)cc2)NC(=O)[C@@H](NC(=O)[C@H]2Cc3ccccc3CN2)CSSC(C)(C)[C@@H](C(=O)N[C@@H](CO)C(N)=O)NC1=O` (stereo in doubt) [listing 1 of 2 here], the IC50 (Somatostatin receptor) was 1.499 µM.
For `C[C@@H](O)[C@H](NC(=O)[C@H]1NC(=O)[C@H](CC(N)=O)NC(=O)[C@H](Cc2ccccc2)NC(=O)[C@@H](NC(=O)[C@H](N)Cc2ccc(O)cc2)CSSC1(C)C)C(N)=O`, the IC50 [1] was ≥ 10 µM and the IC50 (Mu-type opioid receptor) was 7.47 µM.
`C[C@@H](O)[C@H](NC(=O)[C@H]1NC(=O)[C@H]([C@@H](C)O)NC(=O)[C@H](CCCCN)NC(=O)C(Cc2c[nH]c3ccccc23)NC(=O)[C@@H](Cc2ccc(O)cc2)NC(=O)[C@@H](NC(=O)[C@H]2Cc3ccccc3CN2)CSSC1(C)C)C(N)=O` (stereo in doubt) [listing 2 of 2 here] showed an IC50 (Somatostatin receptor) of 0.949 µM.
With `C[C@@H](O)[C@H](NC(=O)[C@H]1NC(=O)[C@H]([C@@H](C)O)NC(=O)[C@H](CCCCN)NC(=O)C(Cc2c[nH]c3ccccc23)NC(=O)[C@H](Cc2ccc(O)cc2)NC(=O)[C@@H](NC(=O)C(N)Cc2c[nH]c3ccccc23)CSSC1(C)C)C(N)=O` (stereo in doubt) [listing 2 of 2 here] the IC50 [1] was > 10 µM and the IC50 (Mu-type opioid receptor) was 0.0063 µM.
Molecule `C[C@@H](O)[C@H](NC(=O)[C@H]1NC(=O)[C@H]([C@@H](C)O)NC(=O)[C@H](CCCN)NC(=O)[C@@H](Cc2c[nH]c3ccccc23)NC(=O)[C@H](Cc2ccc(O)cc2)NC(=O)[C@@H](NC(=O)[C@H](N)Cc2ccccc2)CSSC1(C)C)C(N)=O` has an IC50 [1] of 5.6 µM.
In the case of `C[C@@H](O)[C@H](NC(=O)[C@@H]1NC(=O)[C@H](CCCCN)NC(=O)C(Cc2c[nH]c3ccccc23)NC(=O)[C@H](Cc2ccc(O)cc2)NC(=O)[C@@H](NC(=O)[C@@H](N)Cc2ccccc2)CSSC1(C)C)C(N)=O` (stereo in doubt) [listing 1 of 2 here], the IC50 (Somatostatin receptor) is reported as 6.103 µM.
In the case of `C[C@@H](O)[C@H](NC(=O)[C@@H]1NC(=O)[C@H]([C@@H](C)O)NC(=O)[C@@H](Cc2c[nH]c3ccccc23)NC(=O)[C@H](Cc2ccc(O)cc2)NC(=O)[C@@H](NC(=O)[C@H](N)Cc2ccccc2)CSSC1(C)C)C(N)=O`, the IC50 [1] is reported as 7.82 µM and the IC50 (Mu-type opioid receptor) is reported as 10 µM.
`C[C@@H](O)[C@@H]1NC(=O)[C@H](CCCCN)NC(=O)C(Cc2c[nH]c3ccccc23)NC(=O)[C@H](Cc2ccc(O)cc2)NC(=O)[C@@H](NC(=O)[C@H](N)Cc2ccccc2)CSSC(C)(C)[C@@H](C(=O)N[C@@H](CC(N)=O)C(N)=O)NC1=O` (stereo in doubt) [listing 2 of 2 here] gave an IC50 (Somatostatin receptor) of 1.801 µM.
Work on `C[C@@H](O)[C@@H]1NC(=O)[C@H](CCCCN)NC(=O)C(Cc2c[nH]c3ccccc23)NC(=O)[C@H](Cc2ccc(O)cc2)NC(=O)[C@@H](NC(=O)[C@H](N)Cc2ccccc2)CSSC(C)(C)[C@@H](C(=O)N[C@@H](CC(=O)O)C(N)=O)NC1=O` (stereo in doubt) [listing 3 of 3 here] yielded an IC50 (Somatostatin receptor) of 8.3 µM.
In the case of `C[C@@H](O)[C@@H]1NC(=O)[C@H](CCCCN)NC(=O)C(Cc2c[nH]c3ccccc23)NC(=O)[C@H](Cc2ccc(O)cc2)NC(=O)[C@@H](NC(=O)[C@H]2Cc3ccccc3CN2)CSSC(C)(C)[C@@H](C(=O)N[C@@H](CO)C(N)=O)NC1=O` (stereo in doubt) [listing 2 of 2 here], the IC50 [1] is reported as 3.83 µM and the IC50 (Mu-type opioid receptor) is reported as 0.0078 µM.
For `C[C@@H](O)[C@H](NC(=O)[C@H]1NC(=O)[C@H]([C@@H](C)O)NC(=O)[C@H](CCCN=C(N)N)NC(=O)[C@@H](Cc2c[nH]c3ccccc23)NC(=O)[C@H](Cc2ccc(O)cc2)NC(=O)[C@@H](NC(=O)[C@H](N)Cc2ccccc2)CSSC1(C)C)C(N)=O`, the IC50 [1] was 5.31 µM and the IC50 (Mu-type opioid receptor) was 0.0021 µM.
Work on `CN[C@H](Cc1ccccc1)C(=O)N[C@H]1CSSC(C)(C)[C@@H](C(=O)N[C@H](C(N)=O)[C@@H](C)O)NC(=O)[C@H]([C@@H](C)O)NC(=O)[C@H](CCCN)NC(=O)C(Cc2c[nH]c3ccccc23)NC(=O)[C@H](Cc2ccc(O)cc2)NC1=O` (stereo in doubt) [listing 2 of 2 here] yielded an IC50 (Somatostatin receptor) of 8.054 µM.
For `C[C@@H](O)[C@@H]1NC(=O)[C@H](CCCCN)NC(=O)C(Cc2c[nH]c3ccccc23)NC(=O)[C@H](Cc2ccc(O)cc2)NC(=O)[C@@H](NC(=O)[C@H](N)Cc2ccccc2)CSSC(C)(C)[C@@H](C(N)=O)NC1=O` (stereo in doubt) [listing 2 of 2 here], the IC50 [1] was > 10 µM and the IC50 (Mu-type opioid receptor) was 0.115 µM.
`C[C@@H](O)[C@H](NC(=O)[C@H]1NC(=O)[C@H]([C@@H](C)O)NC(=O)[C@H](CCCN)NC(=O)C(Cc2c[nH]c3ccccc23)NC(=O)[C@@H](Cc2ccc(O)cc2)NC(=O)[C@@H](NC(=O)[C@H]2Cc3ccccc3CN2C(=O)CN)CSSC1(C)C)C(N)=O` (stereo in doubt) [listing 2 of 2 here] showed an IC50 [1] of 5.35 µM and an IC50 (Mu-type opioid receptor) of 0.278 µM.
For `C[C@@H](O)[C@H](NC(=O)[C@@H]1NC(=O)[C@H](CCCCN)NC(=O)C(Cc2c[nH]c3ccccc23)NC(=O)[C@H](Cc2ccc(O)cc2)NC(=O)[C@@H](NC(=O)[C@@H](N)Cc2ccccc2)CSSC1(C)C)C(N)=O` (stereo in doubt) [listing 2 of 2 here], the IC50 [1] was > 10 µM.
`C[C@@H](O)[C@@H]1NC(=O)[C@H](CCCCN)NC(=O)C(Cc2c[nH]c3ccccc23)NC(=O)[C@H](Cc2ccc(O)cc2)NC(=O)[C@@H](NC(=O)[C@H](N)Cc2ccccc2)CSSC(C)(C)[C@@H](C(=O)N[C@@H](CO)C(N)=O)NC1=O` (stereo in doubt) [listing 2 of 2 here] gave an IC50 (Somatostatin receptor) of 1.888 µM.
